Reference: ChEMBL document CHEMBL1132356, “Structural modification of Fas C-terminal tripeptide and its effects on the inhibitory activity of Fas/FAP-1 binding” (J Med Chem, 1999)
Starred links: 1 amine or outer side, 2 acyl side, 3 side chain; linkers in the order of their positions; H or OH if unused. Non-standard residues stand in square brackets, D forms with d. Residues, ends and D or L forms follow the SMILES beside them. *: point of attachment. Sta = CC(C)C[C@H](N)[C@@H](O)CC(=O)O; tBuAla = CC(C)(C)C[C@H](N)C(=O)O; NMeL = CN[C@@H](CC(C)C)C(=O)O; Chg = N[C@H](C(=O)O)C1CCCCC1; Phg = N[C@H](C(=O)O)c1ccccc1; Tle = CC(C)(C)[C@H](N)C(=O)O; NMeS = CN[C@@H](CO)C(=O)O; hSer = N[C@@H](CCO)C(=O)O; Nva = CCC[C@H](N)C(=O)O; Abu = CC[C@H](N)C(=O)O; Aib = CC(C)(N)C(=O)O; CO = O=C([*:1])[*:2]; Bz = O=C(c1ccccc1)*; NHPh = c1ccc(N*)cc1; Bn = c1ccc(C*)cc1

Tests used:
[1] = Compound (50 mM) was tested in vitro for inhibitory potency against Fas-associated phosphatase-1 binding from HFAP-10cDNA subcloned into the bluescript vector pSK-II(Stratagene)
Outline: (§1)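 ³⁵S-labeled protein incubated 16 h at 4 °C with peptide and GST-Fas immobilized on beads, in pH 8.0 Tris/NaCl buffer with DTT, EDTA, 1.1% NP-40 and protease inhibitors. After four washes, bead-bound radioactivity was counted by scintillation. Specific binding is Fas binding minus FasΔ15 binding. % inhibition = 100 − (specific binding with peptide / without peptide × 100).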

[2] = Compound (30 mM) was tested in vitro for inhibitory potency against Fas-associated phosphatase-1 binding from HFAP-10cDNA subcloned into the bluescript vector pSK-II(Stratagene); settings: in the assay text read “30 µM” for “30 mM”; outline: as §1
[3] = target: Tyrosine-protein phosphatase non-receptor type 13 (Homo sapiens) (UniProt Q12923); experiment: In vitro inhibition of Fas-associated phosphatase-1 binding from HFAP-10cDNA subcloned into bluescript vector; parameters: concentration or dose not given beside the values; settings: concentration not given here
Outline: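 35S-labeled FAP-1 incubated 16 h at 4 °C with peptide and GST-Fas fusion protein on glutathione beads in 150 mM NaCl, 50 mM Tris pH 8.0, 5 mM DTT, 2 mM EDTA, 1.1% NP-40, protease inhibitors. After four washes, bead-bound radioactivity counted by scintillation. Specific binding is Fas minus Fas∆15 binding. % inhibition = 100 − (specific binding with peptide / without peptide × 100).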

[4] = Compound (100 mM) was tested in vitro for inhibitory potency against Fas-associated phosphatase-1 binding from HFAP-10cDNA subcloned into the bluescript vector pSK-II(Stratagene); outline: as §1
[5] = Compound (10 mM) was tested in vitro for inhibitory potency against Fas-associated phosphatase-1 binding from HFAP-10cDNA subcloned into the bluescript vector pSK-II(Stratagene); settings: in the assay text read “10 uM” for “10 mM”; outline: as §1

Tyrosine-protein phosphatase non-receptor type 13 (Homo sapiens), sequence (Q12923 whole entry, the tested form may be a part): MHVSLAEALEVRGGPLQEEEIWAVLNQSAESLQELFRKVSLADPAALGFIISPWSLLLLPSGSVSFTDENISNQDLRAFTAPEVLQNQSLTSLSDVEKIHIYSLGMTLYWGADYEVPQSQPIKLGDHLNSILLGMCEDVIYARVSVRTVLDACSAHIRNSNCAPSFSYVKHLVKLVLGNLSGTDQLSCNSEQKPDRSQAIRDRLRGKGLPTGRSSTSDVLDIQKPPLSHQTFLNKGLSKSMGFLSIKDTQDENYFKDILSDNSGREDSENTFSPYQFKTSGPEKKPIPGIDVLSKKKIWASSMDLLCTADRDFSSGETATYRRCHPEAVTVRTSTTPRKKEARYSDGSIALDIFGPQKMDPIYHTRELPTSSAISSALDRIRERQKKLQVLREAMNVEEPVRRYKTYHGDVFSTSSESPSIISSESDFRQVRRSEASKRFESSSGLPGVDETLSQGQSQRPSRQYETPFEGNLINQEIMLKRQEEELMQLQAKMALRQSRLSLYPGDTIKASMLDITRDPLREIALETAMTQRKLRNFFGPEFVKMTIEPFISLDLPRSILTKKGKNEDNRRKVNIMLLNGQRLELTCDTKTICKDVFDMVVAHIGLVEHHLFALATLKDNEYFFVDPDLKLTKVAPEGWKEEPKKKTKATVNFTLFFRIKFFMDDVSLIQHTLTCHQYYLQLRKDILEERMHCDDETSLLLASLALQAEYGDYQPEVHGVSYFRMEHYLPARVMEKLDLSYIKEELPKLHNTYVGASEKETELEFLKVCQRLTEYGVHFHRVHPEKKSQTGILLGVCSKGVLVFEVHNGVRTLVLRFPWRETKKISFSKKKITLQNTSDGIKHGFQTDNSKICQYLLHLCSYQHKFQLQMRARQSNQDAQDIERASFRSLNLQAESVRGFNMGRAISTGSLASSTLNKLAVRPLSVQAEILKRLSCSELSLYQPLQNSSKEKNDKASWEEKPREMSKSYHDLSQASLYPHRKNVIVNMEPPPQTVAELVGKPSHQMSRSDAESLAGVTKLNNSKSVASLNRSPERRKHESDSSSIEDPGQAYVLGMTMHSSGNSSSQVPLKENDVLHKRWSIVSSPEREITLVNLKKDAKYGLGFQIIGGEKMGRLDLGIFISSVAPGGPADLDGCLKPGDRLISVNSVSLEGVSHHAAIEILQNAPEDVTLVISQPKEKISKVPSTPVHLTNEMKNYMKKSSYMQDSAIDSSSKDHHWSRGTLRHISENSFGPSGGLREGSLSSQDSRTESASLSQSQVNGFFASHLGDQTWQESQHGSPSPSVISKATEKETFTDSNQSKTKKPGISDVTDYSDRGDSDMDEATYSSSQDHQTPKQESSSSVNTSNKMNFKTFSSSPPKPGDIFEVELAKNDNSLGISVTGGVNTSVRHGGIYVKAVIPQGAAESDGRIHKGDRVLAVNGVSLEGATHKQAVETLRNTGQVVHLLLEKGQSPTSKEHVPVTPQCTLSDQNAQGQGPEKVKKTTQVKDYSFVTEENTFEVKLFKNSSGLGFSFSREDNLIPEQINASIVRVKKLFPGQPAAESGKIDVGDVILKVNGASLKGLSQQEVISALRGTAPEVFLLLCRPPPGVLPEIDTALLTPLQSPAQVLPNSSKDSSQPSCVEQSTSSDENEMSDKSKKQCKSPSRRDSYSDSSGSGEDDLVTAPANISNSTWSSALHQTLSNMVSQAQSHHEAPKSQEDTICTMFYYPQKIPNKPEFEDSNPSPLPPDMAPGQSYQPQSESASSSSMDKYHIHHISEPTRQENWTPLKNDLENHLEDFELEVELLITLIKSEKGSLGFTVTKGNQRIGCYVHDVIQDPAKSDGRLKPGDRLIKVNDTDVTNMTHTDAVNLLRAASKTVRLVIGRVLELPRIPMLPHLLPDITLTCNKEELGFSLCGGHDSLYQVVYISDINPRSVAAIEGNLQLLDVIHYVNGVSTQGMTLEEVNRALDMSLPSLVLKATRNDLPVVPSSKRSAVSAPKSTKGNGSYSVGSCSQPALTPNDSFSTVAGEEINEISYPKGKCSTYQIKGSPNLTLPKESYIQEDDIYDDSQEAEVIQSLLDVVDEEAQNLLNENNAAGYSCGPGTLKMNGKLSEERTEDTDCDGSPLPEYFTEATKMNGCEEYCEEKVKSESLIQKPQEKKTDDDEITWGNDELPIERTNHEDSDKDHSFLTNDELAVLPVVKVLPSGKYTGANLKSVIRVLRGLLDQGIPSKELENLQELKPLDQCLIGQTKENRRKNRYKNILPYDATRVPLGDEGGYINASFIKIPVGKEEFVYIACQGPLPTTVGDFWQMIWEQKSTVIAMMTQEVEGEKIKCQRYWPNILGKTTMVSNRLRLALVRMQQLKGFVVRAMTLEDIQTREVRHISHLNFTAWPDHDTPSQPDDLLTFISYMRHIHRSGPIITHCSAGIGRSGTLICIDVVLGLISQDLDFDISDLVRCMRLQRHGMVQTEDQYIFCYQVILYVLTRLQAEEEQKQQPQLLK

For `CC(=O)N1C[C@@H](O)C[C@H]1C(=O)N[C@@H](CC(C)C)C(=O)N[C@H](C(=O)O)C(C)C`, the inhibition [1] was 9.6%.
Work on `CC(=O)N1C[C@H](O)C[C@H]1C(=O)N[C@@H](CC(C)C)C(=O)N[C@H](C(=O)O)C(C)C` yielded an inhibition [1] of 2.4%.
`CC(=O)N[C@@H](CO)C(=O)NCCC(=O)N[C@H](C(=O)O)C(C)C` showed an inhibition [2] of 13.6%.
For `CC(=O)N[C@@H](CO)C(=O)N[C@@H](CC(C)C)C(=O)N[C@@H](C(=O)O)C(C)C`, the inhibition [3] was -6.8%.
With `CC(=O)N[C@@H](CO)C(=O)N[C@@H](CC(C)C)C(=O)N[C@H](C(=O)O)C(C)C` the inhibition [3] was 101%, the inhibition [2] was 31.1% and the inhibition [4] was 87.6%. It also gave an inhibition [1] of 44.3%.
`CC(=O)N[C@@H](CO)C(=O)N[C@@H](CC(C)C)C(=O)N[C@H](C(=O)Oc1nn[nH]n1)C(C)C` gave an inhibition [3] of 14.4%.
`CC(=O)N[C@@H](CO)C(=O)N[C@@H](CC(C)C)[C@@H](O)C(=O)N[C@H](C(=O)O)C(C)C` gave an inhibition [2] of 4.9%.
With `CC(=O)N[C@@H](CO)C(=O)N[C@@H](Cc1ccc(Oc2ccc(OC(C)=O)cc2)cc1)C(=O)N[C@H](C(=O)O)C(C)C` the inhibition [2] was 46.7%.
`CC(=O)N[C@@H](CO)C(=O)N[C@H](CC(C)C)C(=O)N[C@H](C(=O)O)C(C)C` gave an inhibition [3] of 1.2%.
For `CC(=O)N[C@@H](CO)C(=O)Nc1ccc(C(=O)N[C@H](C(=O)O)C(C)C)cc1`, the inhibition [3] was 16.5%.
In the case of `CC(=O)N[C@@H](CO)C(=O)Nc1cccc(C(=O)N[C@H](C(=O)O)C(C)C)c1`, the inhibition [3] is reported as 9.5%.
Molecule `CC(=O)N[C@H](CO)C(=O)N[C@@H](CC(C)C)C(=O)N[C@H](C(=O)O)C(C)C` has an inhibition [3] of 59.2%.
Work on `CC(C)C[C@H](NC(=O)[C@H](CO)NC(=O)C1CCCCC1)C(=O)N[C@H](C(=O)O)C(C)C` yielded an inhibition [5] of 16%.
For `CC(C)C[C@H](NC(=O)[C@H](CO)NC(=O)NC1CCCCC1)C(=O)N[C@H](C(=O)O)C(C)C`, the inhibition [5] was 29.1%.
Work on `CC(C)C[C@H](NC(=O)[C@H](CO)NC(=O)Nc1ccc(C(=O)[C@@H](N)CCC(=O)O)cc1)C(=O)N[C@H](C(=O)O)C(C)C` yielded an inhibition [5] of 66.6%.
Molecule `CC(C)C[C@H](NC(=O)[C@H](CO)NC(=O)Nc1cccc(C(=O)[C@@H](N)CCC(=O)O)c1)C(=O)N[C@H](C(=O)O)C(C)C` has an inhibition [5] of 76.8%.
In the case of `CC(C)C[C@H](NC(=O)[C@H](CO)NC(=O)Nc1ccccc1C(=O)[C@@H](N)CCC(=O)O)C(=O)N[C@H](C(=O)O)C(C)C`, the inhibition [5] is reported as 47.8%.
`CC[C@@H](C)[C@H](NC(=O)[C@H](CCC(=O)O)NC(C)=O)C(=O)N[C@@H](CCC(N)=O)C(=O)N[C@@H](CO)C(=O)N[C@@H](CC(C)C)C(=O)N[C@H](C(=O)O)C(C)C` gave an inhibition [5] of 29.6%.
For `CC(=O)N[C@@H](COC(C)=O)C(=O)N[C@@H](CC(C)C)C(=O)N[C@H](C(=O)O)C(C)C` (Ac-Ser(Ac)-Leu-Val-OH), the inhibition [4] was 47.9%.
Molecule `CC(=O)N[C@@H](COCc1ccccc1)C(=O)N[C@@H](CC(C)C)C(=O)N[C@H](C(=O)O)C(C)C` (Ac-Ser(Bn)-Leu-Val-OH) has an inhibition [4] of 10.4%.
`CC(=O)N[C@@H](COC(=O)c1ccccc1)C(=O)N[C@@H](CC(C)C)C(=O)N[C@H](C(=O)O)C(C)C` (Ac-Ser(Bz)-Leu-Val-OH) showed an inhibition [4] of 36.2%.
With `COC(=O)[C@@H](NC(=O)[C@H](CC(C)C)NC(=O)[C@H](CO)NC(C)=O)C(C)C` (Ac-Ser-Leu-Val-OMe) the inhibition [3] was -0.5%.
Work on `CC[C@H](NC(=O)[C@H](CC(C)C)NC(=O)[C@H](CO)NC(C)=O)C(=O)O` (Ac-Ser-Leu-[Abu]-OH) yielded an inhibition [1] of 18.7%.
Work on `CC(=O)N[C@@H](CO)C(=O)N[C@@H](CC(C)C)C(=O)N[C@H](C(=O)O)C1CCCCC1` (Ac-Ser-Leu-[Chg]-OH) yielded an inhibition [1] of 7.7%.
Molecule `CCC[C@H](NC(=O)[C@H](CC(C)C)NC(=O)[C@H](CO)NC(C)=O)C(=O)O` (Ac-Ser-Leu-[Nva]-OH) has an inhibition [1] of 16.6%.
Molecule `CC(=O)N[C@@H](CO)C(=O)N[C@@H](CC(C)C)C(=O)N[C@H](C(=O)O)C(C)(C)C` (Ac-Ser-Leu-[Tle]-OH) has an inhibition [1] of 7.2%.
Work on `CC(=O)N[C@@H](CO)C(=O)N[C@@H](CC(C)C)C(=O)N[C@@H](CC(C)(C)C)C(=O)O` (Ac-Ser-Leu-[tBuAla]-OH) yielded an inhibition [1] of 10.1%.
Work on `CC[C@H](NC(=O)[C@H](CO)NC(C)=O)C(=O)N[C@H](C(=O)O)C(C)C` (Ac-Ser-[Abu]-Val-OH) yielded an inhibition [2] of 21.1%.
In the case of `CC(=O)N[C@@H](CO)C(=O)NC(C)(C)C(=O)N[C@H](C(=O)O)C(C)C` (Ac-Ser-[Aib]-Val-OH), the inhibition [3] is reported as -4%.
With `CC(=O)N[C@@H](CO)C(=O)N[C@H](C(=O)N[C@H](C(=O)O)C(C)C)C1CCCCC1` (Ac-Ser-[Chg]-Val-OH) the inhibition [2] was 34.7%.
Molecule `CC(=O)N[C@@H](CO)C(=O)N(C)[C@@H](CC(C)C)C(=O)N[C@H](C(=O)O)C(C)C` (Ac-Ser-[NMeL]-Val-OH) has an inhibition [3] of 33.4%.
In the case of `CCC[C@H](NC(=O)[C@H](CO)NC(C)=O)C(=O)N[C@H](C(=O)O)C(C)C` (Ac-Ser-[Nva]-Val-OH), the inhibition [2] is reported as 6%.
Molecule `CC(=O)N[C@@H](CO)C(=O)N[C@H](C(=O)N[C@H](C(=O)O)C(C)C)c1ccccc1` (Ac-Ser-[Phg]-Val-OH) has an inhibition [2] of 18.5%.
Work on `CC(=O)N[C@@H](CO)C(=O)N[C@H](C(=O)N[C@H](C(=O)O)C(C)C)C(C)(C)C` (Ac-Ser-[Tle]-Val-OH) yielded an inhibition [2] of 54.6%.
In the case of `CC(=O)N(C)[C@@H](CO)C(=O)N[C@@H](CC(C)C)C(=O)N[C@H](C(=O)O)C(C)C` (Ac-[NMeS]-Leu-Val-OH), the inhibition [3] is reported as 20.6%.
`CC(=O)N[C@@H](CC(C)C)[C@@H](O)CC(=O)N[C@@H](CC(C)C)C(=O)N[C@H](C(=O)O)C(C)C` (Ac-[Sta]-Leu-Val-OH) showed an inhibition [1] of 9.9%.
Work on `CC(=O)N[C@@H](CCO)C(=O)N[C@@H](CC(C)C)C(=O)N[C@H](C(=O)O)C(C)C` (Ac-[hSer]-Leu-Val-OH) yielded an inhibition [1] of 13.3%.
For `CC(C)C[C@H](NC(=O)[C@H](CO)NC(=O)c1ccccc1)C(=O)N[C@H](C(=O)O)C(C)C` (Bz-Ser-Leu-Val-OH), the inhibition [5] was 28%.
`CC(C)C[C@H](NC(=O)[C@H](CO)NC(=O)Nc1ccccc1)C(=O)N[C@H](C(=O)O)C(C)C` ({NHPh-CO}-Ser-Leu-Val-OH) gave an inhibition [5] of 51.5%.
